Compound activity deposited in PubChem BioAssay by several laboratories.
Compounds with a hit are over-represented: about 1.4% of the library has one in this group of screens.
MOR-DOR inv ag: inverse agonists of MOR-DOR heterodimerization, primary screen, cell-based, luminescence | inhibition, % at 9.3 µM | 340,000 compounds, 0.21% hits | cell-based MOR-DOR heterodimer luminescence, inverse agonism | Mu-type opioid receptor (Homo sapiens) + Delta-type opioid receptor (Homo sapiens), …; in the data active means inhibition above about 22%, passing the limit was not always enough;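 further: 0% = cells with DMSO and 100% = wells without cells with DMSO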
DAGLB inh: DAGLB lipase inhibitors, primary screen, biochemical, fluorescence, HTS. Diacylglycerol lipase-beta (Homo sapiens), Q8NCG7. HEK293T DAGLB membrane lysate, EnzChek fluorogenic substrate. inhibition, % at 5.17 µM. 340,000 compounds, 0.059% hits. AID 504411, 2011; in the data active means inhibition above about 34%;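 further: 0% = enzyme with vehicle and 100% = wells lacking enzyme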
Target sequence (Q8NCG7 whole entry, looked up): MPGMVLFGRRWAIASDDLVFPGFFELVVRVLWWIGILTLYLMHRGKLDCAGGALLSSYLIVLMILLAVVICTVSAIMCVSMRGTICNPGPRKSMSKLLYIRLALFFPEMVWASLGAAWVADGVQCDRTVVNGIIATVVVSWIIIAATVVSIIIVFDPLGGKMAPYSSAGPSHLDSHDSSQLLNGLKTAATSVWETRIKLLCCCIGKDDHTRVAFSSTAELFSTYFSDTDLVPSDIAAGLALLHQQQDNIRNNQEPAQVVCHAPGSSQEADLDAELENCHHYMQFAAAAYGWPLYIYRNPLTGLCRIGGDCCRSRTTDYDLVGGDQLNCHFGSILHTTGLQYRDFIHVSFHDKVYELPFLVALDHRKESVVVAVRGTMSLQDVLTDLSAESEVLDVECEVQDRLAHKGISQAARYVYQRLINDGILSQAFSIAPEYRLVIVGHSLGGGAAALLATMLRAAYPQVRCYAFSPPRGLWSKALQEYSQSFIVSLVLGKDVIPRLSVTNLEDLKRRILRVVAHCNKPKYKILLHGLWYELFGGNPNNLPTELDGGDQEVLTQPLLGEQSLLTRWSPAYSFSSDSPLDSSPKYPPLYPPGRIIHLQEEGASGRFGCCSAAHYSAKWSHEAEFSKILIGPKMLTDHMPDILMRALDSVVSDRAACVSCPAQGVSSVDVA
MOR-DOR ag: agonists of OPRM1-OPRD1 heterodimerization, primary screen, cell-based, luminescence; cells; activation, % at 9.3 µM; 340,000 compounds, 0.3% hits; AID 504326, 2011; in the data active means activation above about 18%;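 further: 0% = vehicle-treated cells and 100% = reference agonist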
HTR5A ag ctr: HTR5A agonists in luminescence cell assay, primary screen, counter-screen for OPRM1-OPRD1 heterodimer agonist project, full-deck HTS | 340,000 compounds, 0.61% hits | 5-hydroxytryptamine receptor 5A (Homo sapiens), P47898 | AID 504692, 2011 | cell-based | activation, % at 9.3 µM; in the data active means activation mostly above about 9.5%, no sharp cut-off; inactive means mostly below about 7.6%;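 further: 0% = cells with vehicle only and 100% = reference agonist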
HTR5A inv ctr: HTR5A inverse agonists in luminescence cell assay, primary screen, counter-screen for OPRM1-OPRD1 heterodimer inverse agonist project, full-deck HTS | AID 504634, 2011 | HTR5A cell line, inverse agonism | 5-hydroxytryptamine receptor 5A (Homo sapiens), P47898 | 340,000 compounds, 0.083% hits | inhibition, % at 9.3 µM; in the data active means inhibition mostly above about 23%, no sharp cut-off; inactive means mostly below about 18%;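 further: 0% = cells with DMSO and 100% = no-cell wells with DMSO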
Arr AP2 block: inhibitors of beta-arrestin/AP2 binding, primary screen, biochemical, GPCR trafficking, flow cytometry | FITC-arrestin peptide / GST-AP2 beads; AP2 beta2 appendage carries R879A mutation | beta-arrestin 1 C-terminal peptide binding to AP2 beta2-adaptin appendage (human) | 340,000 compounds, 0.31% hits | inhibition, % at 10 µM;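 active means inhibition above a set limit, near 3 SD of compounds lacking own fluorescence, cut at about 54% in these data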;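 further: plate controls were DMSO wells for no effect and 5 µM unlabelled arrestin peptide for full effect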
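Assay system: GST-AP2 R879A bound to glutathione beads, E. coli-expressed; Medium: PBS with 0.05% Tween 20 and 0.1% BSA; Also added: fluorescein-tagged arrestin peptide at 50 nM final; Timing: 12 min plus 1 h, RT; Measured by: flow cytometry, FL1 (488/535 nm); Evaluation: percent drop in bead-associated FITC signal.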
Arr AP2 CP1: inhibitors of arrestin peptide binding to AP2, confirmation, biochemical, cherry pick 1, flow cytometry beads; shares compounds with Arr AP2 block; AID 504908, 2011; inhibition, % at 10 µM; GST-AP2 beads, FITC arrestin peptide binding; GST-fused beta2-adaptin appendage, R879A mutant; 1,300 compounds, 2% hits;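 active means inhibition above a set limit, roughly 3 SD of non-fluorescent compound noise, cut at about 38% in these data; inactive means inhibition at or below that limit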;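 further: loss of bead fluorescence from 50 nM FITC arrestin peptide bound to appendage; 0% = negative control wells and 100% = excess unlabelled arrestin peptide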
GST GSH counter: GST-fluorescein capture on glutathione beads, confirmation, artefact control for arrestin-AP2 inhibitor project, biochemical, cherry pick 1, flow cytometry; 1,300 compounds, 2% hits; inhibition, % at 10 µM; GST-fluorescein binding to GSH beads, fluorescence, counter-screen; shares compounds with Arr AP2 block;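 active means inhibition above 50%, about 3 SD of the inhibition seen with non-fluorescent compounds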;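 further: fluorescein maleimide labelled GST captured on 4 micron glutathione beads; higher means more loss of bead fluorescence from quenching or blocked binding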
Numbers without * were called inactive; . = no result given.

SMILES | MOR-DOR inv ag | DAGLB inh | MOR-DOR ag | HTR5A ag ctr | HTR5A inv ctr | Arr AP2 block | Arr AP2 CP1 | GST GSH counter
CC(=O)NCC1CCCN(c2nc3nonc3nc2N(C)Cc2ccccc2)C1 (stereo unspecified) | -3 | 0 | 1 | 5 | 13 | 59* | -17 | -6
O=C(Nc1cc([N+](=O)[O-])ccc1Cl)c1ccc2c(c1)OCO2 | 16 | 2 | -3 | -2 | 2 | 89* | -10 | 3
CC(=O)/C(=N\Nc1cccc(Cl)c1)Sc1nnc(-c2ccccc2)n1-c1ccccc1 | 3 | -3 | 0 | 3 | -5 | 105* | -1 | -5
O=[N+]([O-])c1ccccc1C(O)Cc1ccccn1 (stereo unspecified) | 10 | -3 | -2 | -1 | 2 | -14 | . | .
O=C(O)COCC(=O)Nc1ccc2c(c1)ncn2CCc1ccccc1 | -2 | 2 | 0 | 3 | -12 | 58* | -5 | 1
Cc1ccc(NC(=O)Nc2cnccn2)cc1C | -1 | -2 | 0 | 7 | -6 | 9 | 3 | -2
Cc1ccc(NC(=O)COC(=O)C2CSC3(C)CCC(=O)N23)c(C)c1 (stereo unspecified) | 10 | -1 | -3 | -4 | -11 | 69* | -8 | -3
CC1=C(C(=O)Nc2ccccc2C(=O)N2CCN(c3ccccc3)CC2)SCCO1 | . | -1 | . | . | . | . | . | .
O=C(Nc1cccc(C(=O)N2CCCC2)c1)C1CCCCC1 | 16 | -2 | -4 | -4 | 13 | -16 | . | .
CCOC(COC(=O)c1ccccc1C(=O)O)c1ccccc1 (stereo unspecified) | . | -6 | . | . | . | . | . | .
O=C(Nc1ccccc1)Nc1cnccn1 | 12 | -2 | -2 | 6 | -4 | 40 | -5 | -7
CCC(=O)NC1=C(Cl)C(=O)C(NC(=O)CC)=C(Cl)C1=O | -63 | -2 | 14 | 3 | -9 | 66* | 61* | 6
CC12CCC(=O)N1C(C(=O)Nc1ccc(S(=O)(=O)N3CCCCC3)cc1)CS2 (stereo unspecified) | 11 | -1 | -2 | -3 | 2 | -4 | . | .
COC(=O)c1nc(-c2ccc(C)cc2)oc1N(C)C | 4 | -1 | -1 | 0 | -5 | 59* | 10 | 11
CCOC(=O)C(Cc1c[nH]c2ccc([N+](=O)[O-])cc12)(NC(C)=O)C(=O)OCC | 7 | 1 | -2 | -5 | 19 | 9 | . | .
COc1ccc(CNC(=O)c2cc(S(=O)(=O)N3CCCCC3)ccc2N2CCOCC2)cc1OC | 9 | -3 | -2 | -4 | 6 | 3 | . | .
O=C(NCC1CCCO1)c1cn(Cc2ccccc2Cl)nc1-c1ccccc1 (stereo unspecified) | 10 | -2 | -2 | 0 | 11 | -1 | . | .
CCc1ccc(OCC(=O)NNCC(=O)Nc2ccc(OC)cc2)cc1 | 13 | 1 | -2 | 2 | -5 | 58* | -4 | -8
C[C@@H]1CN([C@H](C)CO)C(=O)c2cc(C#CC3CCCCC3)cnc2O[C@H]1CN(C)Cc1cccnc1 | . | 0 | . | . | . | . | . | .
Cc1ccccc1NC1=C(C(=O)c2ccccc2)N(C)S(=O)(=O)c2ccccc21 | -3 | -3 | 1 | 1 | -9 | -1 | . | .
COc1ccccc1N(C)S(=O)(=O)c1ccc(C(=O)Nc2cc(OC)c(OC)c(OC)c2)cc1 | 8 | -2 | -2 | -2 | 8 | 2 | . | .
O=C(CNc1ccc(C(F)(F)F)cc1)Nc1cccc(S(=O)(=O)N2CCCCC2)c1 | . | -12 | . | . | . | . | . | .
CC1Sc2ccc(C(=O)N(CCc3ccccc3)Cc3ccccc3)cc2NC1=O (stereo unspecified) | . | 2 | . | . | . | . | . | .
CCN(CC)CCOC(=O)/C=C/c1ccccc1 | 14 | 3 | -3 | 1 | -12 | 3 | . | .
O=C(/C=C/c1ccc(Cl)cc1)NC(=S)Nc1ccc(CN2CCOCC2)cc1 | -10 | -2 | 2 | -1 | 22 | 105* | 8 | -5
SMILES | MOR-DOR inv ag | DAGLB inh | MOR-DOR ag | HTR5A ag ctr | HTR5A inv ctr | Arr AP2 block | Arr AP2 CP1 | GST GSH counter
CCC1(CC)C(C#N)C(=O)NC(=O)C1C#N (stereo unspecified) | 13 | 0 | -3 | 4 | -18 | -7 | . | .
CN1CCN(c2ccccc2NC(=O)c2ccc(N3CCCC3)c([N+](=O)[O-])c2)CC1 | 1 | -2 | 0 | -3 | 9 | 3 | . | .
CCN1/C(=C/C=C/C=C/C=C/c2sc3ccccc3[n+]2CC)Sc2ccccc21 | 4 | 12 | -1 | 4 | -17 | 55* | 26 | 8
CCCn1c(SCC(=O)N(CC)c2c(N)n(Cc3ccccc3)c(=O)[nH]c2=O)nnc1-c1ccncc1 | 13 | 3 | -3 | 1 | 6 | -8 | . | .
CC1=C/C(=C(/c2cc(C)c(O)c(Br)c2)c2ccccc2S(=O)(=O)O)C=C(Br)C1=O | 20 | 15 | -4 | -5 | 21 | 31 | . | .
O=C1C(NS(=O)(=O)c2ccccc2)=C(N2CCN(c3ccc(F)cc3)CC2)C(=O)c2ccccc21 | -5 | 27 | 1 | -1 | 4 | -2 | . | .
Cc1ccccc1CN1CCN(C(=O)c2ccc(S(=O)(=O)NCc3ccco3)cc2)CC1 | -7 | 0 | 1 | 1 | -3 | 9 | 2 | -1
CC(=O)Nc1ccc(NC(=O)C2CCN(S(C)(=O)=O)CC2)cc1 | . | -3 | . | . | . | . | . | .
Cc1cc(NC(=O)c2ccc(N3CCCC3)c([N+](=O)[O-])c2)no1 | 23 | 2 | -5 | -5 | -3 | 98* | -3 | 23
COc1cccc(CN(C)CCCn2cnc3c(SC)ncnc32)c1 | . | 2 | . | . | . | . | . | .
COc1ccc(Cl)cc1S(=O)(=O)NC(C)c1cnn(-c2ccccn2)c1C (stereo unspecified) | . | -2 | . | . | . | . | . | .
CCOc1ccccc1NC(=O)Nc1cnccn1 | 17 | -1 | -3 | 1 | 0 | 103* | 1 | 16
O=C(CCCNS(=O)(=O)c1ccc(F)cc1)Nc1ccc(F)cc1 | -8 | 2 | 1 | 1 | -3 | -3 | . | .
Cc1cccc(C)c1Nc1nnc(SCc2nc3ccccc3c(=O)[nH]2)s1 | -7 | 4 | 1 | 5 | -16 | 14 | . | .
CCOc1ccccc1N1CCN(S(=O)(=O)c2ccc(F)c(F)c2)CC1 | 1 | -6 | 0 | -1 | -7 | 6 | . | .
